Experimental findings from ChEMBL document CHEMBL3407369, “Exploration of cyanine compounds as selective inhibitors of protein arginine methyltransferases: synthesis and biological evaluation” (J Med Chem, 2015) are described below.

Molecules are shown by their SMILES.

Test [1] concerns the target T1, Protein arginine N-methyltransferase 1 (Homo sapiens, UniProt Q99873). Kind of test: Displacement of [3H]-SAM from recombinant His6-tagged PRMT1 (unknown origin) expressed in Escherichia coli BL21(DE3) incubated for 5 mins prior to H4(1 to 20)-BTN peptide addition measured after 8 mins by scintillation proximity assay. The method, boiled down:
(§1)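 Serial compound dilutions were tested in the same SPA format (His-tagged enzyme purified from E. coli BL21(DE3), 5 min preincubation, H4(1–20)-biotin substrate, 8 min reaction, ~25 °C, HEPES pH 8.0 buffer). [3H]SAM and peptide were set near their predetermined Km values for each enzyme. Remaining activity was fitted to a Hill-modified IC50 equation, giving IC50 and Hill coefficient.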
Target sequence in this assay (Q99873 whole entry): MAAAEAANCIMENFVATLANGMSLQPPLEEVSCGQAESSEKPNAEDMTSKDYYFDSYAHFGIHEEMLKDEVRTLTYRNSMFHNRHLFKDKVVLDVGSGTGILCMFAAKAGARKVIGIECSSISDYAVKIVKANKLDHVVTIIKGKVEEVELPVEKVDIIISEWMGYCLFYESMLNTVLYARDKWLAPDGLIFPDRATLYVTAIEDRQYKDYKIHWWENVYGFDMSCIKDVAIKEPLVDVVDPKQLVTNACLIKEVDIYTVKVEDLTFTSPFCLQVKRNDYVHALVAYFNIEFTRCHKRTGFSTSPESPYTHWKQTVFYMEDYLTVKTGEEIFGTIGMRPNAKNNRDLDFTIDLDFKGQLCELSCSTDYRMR

Test [2] is filed under the species Homo sapiens. Kind of test: Selectivity ratio of IC50 for recombinant […] (unknown origin) to IC50 for recombinant His6-tagged PRMT1 (unknown origin).
Test [3] concerns the target T1, Protein arginine N-methyltransferase 1. As to the kind of experiment: Displacement of [3H]-SAM from recombinant His6-tagged PRMT1 (unknown origin) expressed in Escherichia coli BL21(DE3) at 10 uM incubated for 5 mins prior to H4(1 to 20)-BTN peptide addition measured after 8 mins by scintillation proximity assay. The essentials: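 His6-PRMT1 (0.02 µM) was purified from E. coli BL21(DE3) on Ni-NTA. It was preincubated 5 min with compound (10, 30 or 90 µM) and [3H]SAM (0.5 µM) in 50 mM HEPES pH 8.0, 1 mM EDTA, 50 mM NaCl, 0.5 mM DTT at ~25 °C. Biotinylated H4(1–20) peptide (1 µM) was added and the reaction run 8 min. It was quenched with isopropanol and read with streptavidin SPA beads. % inhibition was taken against water (full activity) and no-peptide blanks.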
Target sequence in this assay (Q99873 whole entry, looked up): as the sequence (Q99873 whole entry) above

In test [4] the target is Protein arginine N-methyltransferase 8 (Homo sapiens, UniProt Q9NR22). Kind of test: Displacement of [3H]-SAM from recombinant His6-tagged PRMT8 (unknown origin) expressed in Escherichia coli BL21(DE3) incubated for 5 mins prior to H4(1 to 20)-BTN peptide addition measured after 8 mins by scintillation proximity assay. The essentials:
as §1

Test [5] addresses Protein arginine N-methyltransferase 5 (Homo sapiens, UniProt O14744). Kind of test: Displacement of [3H]-SAM from recombinant His6-tagged PRMT5 (unknown origin) expressed in Escherichia coli BL21(DE3) incubated for 5 mins prior to H4(1 to 20)-BTN peptide addition measured after 8 mins by scintillation proximity assay. The method, boiled down: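 Recombinant His6-PRMT5 was purified on Ni-NTA after IPTG induction in E. coli BL21(DE3). [3H]SAM and H4(1–20)BTN were set near their predetermined Km. Serially diluted compound was preincubated 5 min before peptide addition, reacted 8 min, isopropanol-quenched, and read with streptavidin SPA beads. IC50 and nH came from a Hill fit.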

The target in test [6] is T2, Histone-arginine methyltransferase CARM1 (Homo sapiens, UniProt Q86X55).
T2 sequence (Q86X55 whole entry): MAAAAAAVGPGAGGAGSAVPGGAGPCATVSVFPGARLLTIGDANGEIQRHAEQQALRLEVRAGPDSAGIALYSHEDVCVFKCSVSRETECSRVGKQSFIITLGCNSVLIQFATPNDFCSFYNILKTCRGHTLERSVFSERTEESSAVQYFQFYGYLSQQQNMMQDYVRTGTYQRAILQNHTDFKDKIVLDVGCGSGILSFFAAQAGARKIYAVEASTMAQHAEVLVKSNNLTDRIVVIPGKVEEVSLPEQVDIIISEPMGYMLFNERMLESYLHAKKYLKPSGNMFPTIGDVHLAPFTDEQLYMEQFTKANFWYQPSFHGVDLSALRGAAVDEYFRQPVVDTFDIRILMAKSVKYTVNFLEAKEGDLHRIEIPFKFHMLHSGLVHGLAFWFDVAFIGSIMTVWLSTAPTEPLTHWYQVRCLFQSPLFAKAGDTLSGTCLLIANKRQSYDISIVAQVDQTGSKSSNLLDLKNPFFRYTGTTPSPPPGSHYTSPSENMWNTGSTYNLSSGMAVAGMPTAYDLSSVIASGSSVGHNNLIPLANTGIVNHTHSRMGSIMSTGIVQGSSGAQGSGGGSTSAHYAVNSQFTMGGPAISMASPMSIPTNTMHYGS
Kind of test: Displacement of [3H]-SAM from recombinant GST-tagged CARM1 (unknown origin) expressed in Escherichia coli BL21(DE3) incubated for 5 mins prior to H3.3 protein addition measured after 8 mins by P81 filter paper binding assay.

The species named for test [7] is Homo sapiens. Kind of test: Selectivity ratio of IC50 for recombinant His6-tagged PRMT5 (unknown origin) to IC50 for recombinant His6-tagged PRMT1 (unknown origin).
The species named for test [8] is Homo sapiens. Kind of test: Selectivity ratio of IC50 for recombinant His6-tagged PRMT8 (unknown origin) to IC50 for recombinant His6-tagged PRMT1 (unknown origin).

Sequence of Protein arginine N-methyltransferase 5 (O14744 whole entry): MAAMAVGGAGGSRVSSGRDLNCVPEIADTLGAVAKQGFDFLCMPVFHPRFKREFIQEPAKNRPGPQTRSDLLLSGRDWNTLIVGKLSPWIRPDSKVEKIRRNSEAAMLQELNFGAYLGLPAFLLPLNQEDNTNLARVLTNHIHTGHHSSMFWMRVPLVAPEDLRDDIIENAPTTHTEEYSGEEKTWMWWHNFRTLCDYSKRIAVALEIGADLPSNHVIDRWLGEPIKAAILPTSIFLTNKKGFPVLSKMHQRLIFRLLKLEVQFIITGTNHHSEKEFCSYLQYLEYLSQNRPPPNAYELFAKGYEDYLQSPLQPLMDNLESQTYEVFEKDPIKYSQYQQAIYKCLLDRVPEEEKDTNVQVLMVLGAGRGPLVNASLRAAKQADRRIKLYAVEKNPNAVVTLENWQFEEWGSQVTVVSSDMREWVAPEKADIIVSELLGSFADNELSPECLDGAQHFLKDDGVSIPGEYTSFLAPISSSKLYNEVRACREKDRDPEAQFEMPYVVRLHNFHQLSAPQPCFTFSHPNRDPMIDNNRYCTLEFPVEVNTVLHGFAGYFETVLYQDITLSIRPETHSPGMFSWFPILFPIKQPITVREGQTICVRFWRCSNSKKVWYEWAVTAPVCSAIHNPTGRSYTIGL
Sequence of Protein arginine N-methyltransferase 8 (Q9NR22 whole entry): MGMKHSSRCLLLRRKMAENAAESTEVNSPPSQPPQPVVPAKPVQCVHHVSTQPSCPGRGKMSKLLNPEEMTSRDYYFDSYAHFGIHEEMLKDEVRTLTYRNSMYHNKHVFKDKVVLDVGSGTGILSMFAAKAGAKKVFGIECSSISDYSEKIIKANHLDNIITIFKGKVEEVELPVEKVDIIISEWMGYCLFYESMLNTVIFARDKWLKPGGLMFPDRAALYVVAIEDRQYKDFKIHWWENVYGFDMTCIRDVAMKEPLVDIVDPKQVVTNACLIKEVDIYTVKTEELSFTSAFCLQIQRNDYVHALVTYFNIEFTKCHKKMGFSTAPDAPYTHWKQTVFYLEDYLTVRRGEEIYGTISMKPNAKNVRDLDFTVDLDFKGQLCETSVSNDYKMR

As to `C(/C=C/c1sc2c3ccccc3ccc2[n+]1CCCc1ccccc1)=C1/Sc2c(ccc3ccccc23)N1CCCc1ccccc1`, the IC50 in test [1] came out at 3.05 µM; in test [4], 28.4 µM; in test [5], 7.04 µM; in test [6], 5.8 µM. For the same compound, the Ratio IC50 in the test filed under Homo sapiens [2] is 2; in the test listed under Homo sapiens [7], 2; in the test filed under Homo sapiens [8], over 9. For the same compound, the inhibition in test [3] came out at 100%.
